Positions of bridges follow the written chain, without caps; N, C: chain ends. Non-standard residues stand in square brackets, D forms with d. Residues, ends and D or L forms follow the SMILES beside them. ξ: configuration not given here. Nva = CCC[C@H](N)C(=O)O; ξA = CC(N)C(=O)O
How the values were obtained:
[1] = target: T1, Atrial natriuretic peptide receptor 3 (Homo sapiens) (UniProt P17342); assay: Binding affinity for non-vasorelaxant receptor by competitive displacement of [125I]-AP(103-126) from rabbit lung membranes; format: tissue-based; details: Oryctolagus cuniculus, Membrane, target entry is the homologue from another species
T1 sequence (whole entry): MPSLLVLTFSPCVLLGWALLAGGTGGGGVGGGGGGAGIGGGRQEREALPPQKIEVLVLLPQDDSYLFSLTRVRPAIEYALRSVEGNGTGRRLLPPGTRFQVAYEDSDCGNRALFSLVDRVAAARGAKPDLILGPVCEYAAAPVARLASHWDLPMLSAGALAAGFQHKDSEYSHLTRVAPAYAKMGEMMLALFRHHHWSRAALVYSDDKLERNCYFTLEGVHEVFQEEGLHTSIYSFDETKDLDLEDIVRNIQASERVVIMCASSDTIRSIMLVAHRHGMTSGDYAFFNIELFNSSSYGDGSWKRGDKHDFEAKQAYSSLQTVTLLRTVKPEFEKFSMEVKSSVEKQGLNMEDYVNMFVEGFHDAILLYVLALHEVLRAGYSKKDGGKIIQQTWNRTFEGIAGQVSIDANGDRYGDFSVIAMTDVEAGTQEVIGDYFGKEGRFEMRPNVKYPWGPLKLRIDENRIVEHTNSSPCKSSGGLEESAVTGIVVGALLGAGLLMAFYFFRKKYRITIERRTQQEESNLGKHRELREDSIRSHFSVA

[2] = target: Atrial natriuretic peptide receptor (Homo sapiens) (UniProt P20594+P16066+P17342); assay: Selectivity factor, ratio of NVR and VR relative binding potency; format: protein assay; details: Oryctolagus cuniculus
[3] = species on record: Oryctolagus cuniculus; assay: Binding affinity for vasorelaxant receptor by competitive displacement of [125I]-AP(103-126) from rabbit lung membranes; format: tissue-based; details: Membrane
[4] = Apparent binding constant for vasorelaxant subclass of receptors; parameters: species or system Oryctolagus cuniculus
Summary of the method: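 Competitive binding assay on rabbit lung membranes, using atrial peptide analogues.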

SMILES | Relative potency [1] | Ratio [2] | Relative potency [3] | Ki [4] [nM]
CC[C@H](C)[C@@H]1NC(=O)[C@H](CCCN=C(N)N)NC(=O)[C@H](CC(=O)O)NC(=O)[C@H]([C@@H](C)CC)NC(=O)[C@H](CCCN=C(N)N)NC(=O)CNC(=O)CNC(=O)[C@H](Cc2ccccc2)NC(=O)C(C)NC(=O)[C@@H](NC(=O)[C@@H](N)CO)CSSC[C@@H](C(=O)N[C@@H](CO)C(=O)N[C@@H](Cc2ccccc2)C(=O)N[C@@H](CCCN=C(N)N)C(N)=O)NC(=O)C(C)NC(=O)CNC(=O)[C@H](CC(C)C)NC(=O)CNC(=O)[C@H](CO)NC(=O)[C@H](CCC(N)=O)NC(=O)[C@H](C)NC(=O)CNC1=O (some centres undefined) (H-SC[ξA]FGGRIDRIGAQSGLG[ξA]CSFR-NH2; disulfide 2-20) | 1.3 | 464 | 0.0028 | –
CC[C@H](C)[C@@H]1NC(=O)[C@H](CCCN=C(N)N)NC(=O)[C@H](CC(=O)O)NC(=O)[C@H]([C@@H](C)CC)NC(=O)[C@H](CCCN=C(N)N)NC(=O)[C@@H](NC(=O)CNC(=O)[C@H](Cc2ccccc2)NC(=O)[C@H](C)NC(=O)[C@H](CO)NC(=O)[C@@H](N)CO)CSSC[C@@H](C(=O)NCC(=O)N[C@@H](CC(C)C)C(=O)NCC(=O)N[C@@H](C)C(=O)N[C@@H](CC(N)=O)C(=O)N[C@@H](CO)C(=O)N[C@@H](Cc2ccccc2)C(=O)N[C@@H](CCCN=C(N)N)C(N)=O)NC(=O)[C@H](CCC(N)=O)NC(=O)[C@H](C)NC(=O)CNC1=O (H-SSAFGCRIDRIGAQCGLGANSFR-NH2; disulfide 6-15) | 0.63 | 485 | 0.0013 | –
CC[C@H](C)[C@@H]1NC(=O)[C@H](CCCN=C(N)N)NC(=O)[C@H](CC(=O)O)NC(=O)[C@H]([C@@H](C)CC)NC(=O)[C@H](CCCN=C(N)N)NC(=O)[C@@H](NC(=O)CNC(=O)[C@H](Cc2ccccc2)NC(=O)[C@H](CSC)NC(=O)[C@H](CO)NC(=O)[C@@H](N)CO)CSSC[C@@H](C(=O)NCC(=O)N[C@@H](CC(C)C)C(=O)NCC(=O)N[C@@H](CSC)C(=O)N[C@@H](CC(N)=O)C(=O)N[C@@H](CO)C(=O)N[C@@H](Cc2ccccc2)C(=O)N[C@@H](CCCN=C(N)N)C(N)=O)NC(=O)[C@H](CCC(N)=O)NC(=O)[C@H](C)NC(=O)CNC1=O (H-SSC(Me)FGCRIDRIGAQCGLGC(Me)NSFR-NH2; disulfide 6-15) | 0.59 | 369 | 0.0016 | –
CC[C@H](C)[C@@H]1NC(=O)[C@H](CCCN=C(N)N)NC(=O)[C@H](CC(=O)O)NC(=O)[C@H]([C@@H](C)CC)NC(=O)[C@H](CCCN=C(N)N)NC(=O)CNC(=O)CNC(=O)[C@H](Cc2ccccc2)NC(=O)[C@@H](NC(=O)[C@H](CO)NC(=O)[C@@H](N)CO)CSSC[C@@H](C(=O)N[C@@H](CSC)C(=O)N[C@@H](CC(N)=O)C(=O)N[C@@H](CO)C(=O)N[C@@H](Cc2ccccc2)C(=O)N[C@@H](CCCN=C(N)N)C(N)=O)NC(=O)[C@H](CC(C)C)NC(=O)CNC(=O)[C@H](CO)NC(=O)[C@H](CCC(N)=O)NC(=O)[C@H](C)NC(=O)CNC1=O (H-SSCFGGRIDRIGAQSGLCC(Me)NSFR-NH2; disulfide 3-18) | 1.3 | 32 | 0.041 | –
CC[C@H](C)[C@@H]1NC(=O)[C@H](CCCN=C(N)N)NC(=O)[C@H](CC(=O)O)NC(=O)[C@H]([C@@H](C)CC)NC(=O)[C@H](CCCN=C(N)N)NC(=O)CNC(=O)CNC(=O)[C@H](Cc2ccccc2)NC(=O)[C@@H](NC(=O)[C@H](CO)NC(=O)[C@@H](N)CO)CSSC[C@@H](C(=O)N[C@@H](CO)C(=O)N[C@@H](CC(N)=O)C(=O)N[C@@H](CO)C(=O)N[C@@H](Cc2ccccc2)C(=O)N[C@@H](CCCN=C(N)N)C(N)=O)NC(=O)[C@H](CC(C)C)NC(=O)CNC(=O)[C@H](CO)NC(=O)[C@H](CCC(N)=O)NC(=O)[C@H](C)NC(=O)CNC1=O (H-SSCFGGRIDRIGAQSGLCSNSFR-NH2; disulfide 3-18) | 1.3 | 23 | 0.056 | –
CCC[C@H](NC(=O)[C@@H]1CSSC[C@H](NC(=O)[C@H](CO)NC(=O)[C@@H](N)CO)C(=O)N[C@@H](Cc2ccccc2)C(=O)NCC(=O)NCC(=O)N[C@@H](CCCN=C(N)N)C(=O)N[C@@H]([C@@H](C)CC)C(=O)N[C@@H](CC(=O)O)C(=O)N[C@@H](CCCN=C(N)N)C(=O)N[C@@H]([C@@H](C)CC)C(=O)NCC(=O)N[C@@H](C)C(=O)N[C@@H](CCC(N)=O)C(=O)N[C@@H](CO)C(=O)NCC(=O)N[C@@H](CC(C)C)C(=O)N1)C(=O)N[C@@H](CC(N)=O)C(=O)N[C@@H](CO)C(=O)N[C@@H](Cc1ccccc1)C(=O)N[C@@H](CCCN=C(N)N)C(N)=O (H-SSCFGGRIDRIGAQSGLC[Nva]NSFR-NH2; disulfide 3-18) | 0.63 | 13 | 0.047 | –
CC[C@H](C)[C@@H]1NC(=O)[C@H](CCCN=C(N)N)NC(=O)[C@H](CC(=O)O)NC(=O)[C@H]([C@@H](C)CC)NC(=O)[C@H](CCCN=C(N)N)NC(=O)CNC(=O)CNC(=O)[C@H](Cc2ccccc2)NC(=O)[C@@H](NC(=O)[C@H](CO)NC(=O)[C@@H](N)CO)CSSC[C@@H](C(=O)NC(C)C(=O)N[C@@H](CC(N)=O)C(=O)N[C@@H](CO)C(=O)N[C@@H](Cc2ccccc2)C(=O)N[C@@H](CCCN=C(N)N)C(N)=O)NC(=O)[C@H](CC(C)C)NC(=O)CNC(=O)[C@H](CO)NC(=O)[C@H](CCC(N)=O)NC(=O)[C@H](C)NC(=O)CNC1=O (some centres undefined) (H-SSCFGGRIDRIGAQSGLC[ξA]NSFR-NH2; disulfide 3-18) | 0.94 | 6 | 0.16 | –
CC[C@H](C)[C@@H]1NC(=O)[C@H](CCCN=C(N)N)NC(=O)[C@H](CC(=O)O)NC(=O)[C@H]([C@@H](C)CC)NC(=O)[C@H](CCCN=C(N)N)NC(=O)[C@@H](NC(=O)CNC(=O)[C@H](Cc2ccccc2)NC(=O)CNC(=O)[C@H](CO)NC(=O)[C@@H](N)CO)CSSC[C@@H](C(=O)NCC(=O)N[C@@H](CC(C)C)C(=O)NCC(=O)NCC(=O)N[C@@H](CC(N)=O)C(=O)N[C@@H](CO)C(=O)N[C@@H](Cc2ccccc2)C(=O)N[C@@H](CCCN=C(N)N)C(N)=O)NC(=O)[C@H](CCC(N)=O)NC(=O)[C@H](C)NC(=O)CNC1=O (H-SSGFGCRIDRIGAQCGLGGNSFR-NH2; disulfide 6-15) | 1.3 | 118 | 0.011 | 7.4
CC[C@H](C)[C@@H]1NC(=O)[C@H](CCCN=C(N)N)NC(=O)[C@H](CC(=O)O)NC(=O)[C@H]([C@@H](C)CC)NC(=O)[C@H](CCCN=C(N)N)NC(=O)[C@@H](NC(=O)CNC(=O)[C@H](Cc2ccccc2)NC(=O)CNC(=O)[C@H](CO)NC(=O)[C@@H](N)CO)CSSC[C@@H](C(=O)N[C@@H](CC(C)C)C(=O)NCC(=O)NCC(=O)N[C@@H](CC(N)=O)C(=O)N[C@@H](CO)C(=O)N[C@@H](Cc2ccccc2)C(=O)N[C@@H](CCCN=C(N)N)C(N)=O)NC(=O)[C@H](CO)NC(=O)[C@H](CCC(N)=O)NC(=O)[C@H](C)NC(=O)CNC1=O (H-SSGFGCRIDRIGAQSCLGGNSFR-NH2; disulfide 6-16) | 0.81 | 1120 | 0.00072 | –
CC[C@H](C)[C@@H]1NC(=O)[C@H](CCCN=C(N)N)NC(=O)[C@H](CC(=O)O)NC(=O)[C@H]([C@@H](C)CC)NC(=O)[C@H](CCCN=C(N)N)NC(=O)[C@@H](NC(=O)CNC(=O)[C@H](Cc2ccccc2)NC(=O)[C@H](CO)NC(=O)[C@H](CO)NC(=O)[C@@H](N)CO)CSSC[C@@H](C(=O)NCC(=O)N[C@@H](CC(C)C)C(=O)NCC(=O)N[C@@H](CO)C(=O)N[C@@H](CC(N)=O)C(=O)N[C@@H](CO)C(=O)N[C@@H](Cc2ccccc2)C(=O)N[C@@H](CCCN=C(N)N)C(N)=O)NC(=O)[C@H](CCC(N)=O)NC(=O)[C@H](C)NC(=O)CNC1=O (H-SSSFGCRIDRIGAQCGLGSNSFR-NH2; disulfide 6-15) | 0.44 | 293 | 0.0015 | –
CCC[C@H](NC(=O)CNC(=O)[C@H](CC(C)C)NC(=O)CNC(=O)[C@@H]1CSSC[C@H](NC(=O)CNC(=O)[C@H](Cc2ccccc2)NC(=O)[C@H](CCC)NC(=O)[C@H](CO)NC(=O)[C@@H](N)CO)C(=O)N[C@@H](CCCN=C(N)N)C(=O)N[C@@H]([C@@H](C)CC)C(=O)N[C@@H](CC(=O)O)C(=O)N[C@@H](CCCN=C(N)N)C(=O)N[C@@H]([C@@H](C)CC)C(=O)NCC(=O)N[C@@H](C)C(=O)N[C@@H](CCC(N)=O)C(=O)N1)C(=O)N[C@@H](CC(N)=O)C(=O)N[C@@H](CO)C(=O)N[C@@H](Cc1ccccc1)C(=O)N[C@@H](CCCN=C(N)N)C(N)=O (H-SS[Nva]FGCRIDRIGAQCGLG[Nva]NSFR-NH2; disulfide 6-15) | 0.26 | 286 | 0.00091 | –

Source: ChEMBL document CHEMBL1124687, “Analogues of atriopeptin(103-125)amide having high binding selectivity” (J Med Chem, 1989)
